In ChEMBL document CHEMBL1146596, “New lupane derived compounds with pro-apoptotic activity in cancer cells: synthesis and structure-activity relationships” (2003):

Tests used:
CEM-DNR [1] = assay: Tested for cytotoxicity against human T-lymphoblastic leukemia CEM-DNR bulk cell line; type: functional
In short: (§1)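 Cells were kept in DMEM/RPMI 1640 with 10% fetal calf serum, 2 mM glutamine and antibiotics. They were seeded at 2500–30 000 cells/well according to growth characteristics and preincubated 24 h at 37 °C, 5% CO2. Four-fold compound dilutions were tested in duplicate for 72 h. MTT was then added for 1–4 h, the formazan was dissolved in 10% SDS (pH 5.5) overnight, and OD was read at 540 nm. Survival was taken relative to mean control, and TCS50 was derived from dose–response curves.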

A549 = assay: Tested for cytotoxicity against human lung adenocarcinoma A549 cell line; type: functional; in short: as §1
LNCaP = assay: Tested for cytotoxicity against human prostate cancer LNCaP cell line; type: functional; in short: as §1
K562 [2] = assay: Tested for cytotoxicity against human […] leukemia K562 cell line; type: functional; in short: as §1
SK-MEL3 = assay: Tested for cytotoxicity against human melanoma MEL-3 cell line; type: functional; in short: as §1
K562 [3] = assay: Tested for cytotoxicity against human […] leukemia K562-FLU D-CEM cell line; type: functional
In short: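 Cytotoxicity by MTT in fludarabine-resistant K562 subline (K562-FLUD), cultured in DMEM/RPMI 1640 with 10% fetal calf serum. Cells seeded at 2500–30 000/well, preincubated 24 h at 37 °C, 5% CO2. Fourfold dilutions in duplicate, 72 h exposure. MTT 1–4 h, formazan dissolved in 10% SDS overnight, OD 540 nm. Survival relative to control; TCS50 taken from dose–response curves.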

CEM-DNR [4] = assay: Tested for cytotoxicity against human T-lymphoblastic leukemia CEM-DNR 1/C2 cell line; type: functional; in short: as §1
NIH3T3 = assay: Tested for cytotoxicity against mouse immortalized fibroblast NIH3T3 cell line; type: functional; in short: as §1
Caco-2 = assay: Tested for cytotoxicity against human colon cancer Caco-2 cell line; type: functional; in short: as §1
CCRF-CEM [5] = assay: Tested for cytotoxicity against human T-lymphoblastic leukemia CEM cell line; type: functional; in short: as §1
OVCAR-3 = assay: Tested for cytotoxicity against human ovarian cancer OVCAR-3 cell line; type: functional; in short: as §1
SAOS-2 = assay: Tested for cytotoxicity against human […] Saos2 cell line; type: functional; in short: as §1
MCF7 = assay: Tested for cytotoxicity against human breast cancer MCF-7 cell line; type: functional; in short: as §1
K562 [6] = assay: Tested for cytotoxicity against human […] leukemia K562-GEM cell line; type: functional; in short: as §1
BT-549 = assay: Tested for cytotoxicity against human breast cancer BT549 cell line; type: functional; in short: as §1
MDA-MB-238 = assay: Tested for cytotoxicity against human breast cancer MDA-MB-238 cell line; type: functional; in short: as §1
K562 [7] = assay: Tested for cytotoxicity against human […] leukemia K562-ARA-C cell line; type: functional; in short: as §1
CCRF-CEM [8] = assay: Cytotoxicity against chemosensitive CEM-T lymphoblastc leukemia cell line.; type: functional, Homo sapiens; in short: as §1
B16 [9] = assay: Tested for cytotoxicity against mouse melanoma B16F cell line; type: functional; in short: as §1
HT-29 = assay: Tested for cytotoxicity against human colon cancer HT-29 cell line; type: functional; in short: as §1
U2OS = assay: Tested for cytotoxicity against human osteosarcoma U2OS cell line; type: functional; in short: as §1
SW-620 = assay: Tested for cytotoxicity against human colon cancer SW620 cell line; type: functional; in short: as §1
HepG2 = assay: Tested for cytotoxicity against human hepatocellular carcinoma HepG2 cell line; type: functional; in short: as §1
CEM-VCR = assay: Tested for cytotoxicity against human T-lymphoblastic leukemia CEM-VCR bulk cell line; type: functional; in short: as §1
CEM-VCR 1/D/5 = assay: Tested for cytotoxicity against human T-lymphoblastic leukemia CEM-VCR 1/D5 cell line; type: functional; in short: as §1
B16 [10] = assay: Tested for cytotoxicity against mouse melanoma B16 cell line; type: functional; in short: as §1
CEM-VCR 1/F3 = assay: Tested for cytotoxicity against human T-lymphoblastic leukemia CEM-VCR 1/F3 cell line; type: functional; in short: as §1
K562 [11] = assay: Tested for cytotoxicity against human […] leukemia K562-CdA cell line; type: functional; in short: as §1
U-87 MG = assay: Tested for cytotoxicity against human glioblastoma U87MG cell line; type: functional, U-87MG ATCC; in short: as §1
DU-145 = assay: Tested for cytotoxicity against human prostate cancer DU145 cell line; type: functional; in short: as §1
Homo sapiens = species: Homo sapiens; assay: Tested for cytotoxicity against human normal lymphocytes; type: functional; in short: as §1

SMILES	TCS50 (CEM-DNR [1])	TCS50 (A549)	TCS50 (LNCaP)	TCS50 (K562 [2])	TCS50 (SK-MEL3)	TCS50 (K562 [3])	TCS50 (CEM-DNR [4])	TCS50 (NIH3T3)	TCS50 (CCRF-CEM [5])	TCS50 (OVCAR-3)	TCS50 (SAOS-2)	TCS50 (MCF7)	TCS50 (K562 [6])	TCS50 (BT-549)	TCS50 (MDA-MB-238)	TCS50 (K562 [7])	TCS50 (CCRF-CEM [8])	TCS50 (B16 [9])	TCS50 (HT-29)	TCS50 (U2OS)	other results
C=C(C=O)[C@@H]1CC[C@]2(C(=O)O)CC[C@]3(C)[C@H](CC[C@@H]4[C@@]5(C)CC[C@H](OC(C)=O)C(C)(C)[C@@H]5CC[C@]43C)C12 (stereo partly drawn)	3.26 µM	43.27 µM	3.55 µM	15.12 µM	3.68 µM	1.27 µM	1.58 µM	15.7 µM	4 µM	2.59 µM	4.8 µM	4.3 µM	2.36 µM	6.28 µM	2.37 µM	1.59 µM	4 µM	12.4 µM	12.31 µM	3.94 µM	TCS50 (Caco-2): 7.72 µM; TCS50 (SW-620): 5.86 µM; TCS50 (HepG2): 7.12 µM; TCS50 (CEM-VCR): 6.95 µM; TCS50 (CEM-VCR 1/D/5): 7.82 µM; TCS50 (B16 [10]): 9.32 µM; TCS50 (CEM-VCR 1/F3): 5.94 µM; TCS50 (K562 [11]): 2.13 µM; TCS50 (U-87 MG): 98.3 µM; TCS50 (DU-145): 2.75 µM; TCS50 (Homo sapiens): 24.9 µM
COC(=O)[C@@]12CC[C@]3(C)[C@H](CC[C@@H]4[C@@]5(C)CC[C@H](OC(C)=O)C(C)(C)[C@@H]5CC[C@]43C)C1=C(C(C)C)C(=O)C2=O	5.18 µM	6.7 µM	3.26 µM	1.85 µM	5.86 µM	4.85 µM	10.3 µM	96.8 µM	4.4 µM	4.65 µM	7.9 µM	12.9 µM	5.04 µM	15.3 µM	3.28 µM	6.42 µM	4.4 µM	67.9 µM	5.23 µM	4.28 µM	TCS50 (Caco-2): 8.13 µM; TCS50 (SW-620): 5.89 µM; TCS50 (HepG2): 5.14 µM; TCS50 (CEM-VCR): 28.2 µM; TCS50 (CEM-VCR 1/D/5): 12.5 µM; TCS50 (B16 [10]): 35.4 µM; TCS50 (CEM-VCR 1/F3): 38.3 µM; TCS50 (K562 [11]): 5.17 µM; TCS50 (U-87 MG): 23.8 µM; TCS50 (DU-145): 1.98 µM; TCS50 (Homo sapiens): 85.3 µM
CC(=O)OC[C@@]1(C(=O)O)CC[C@]2(C)[C@H](CC[C@@H]3[C@@]4(C)CC[C@H](OC(C)=O)C(C)(C)[C@@H]4CC[C@]32C)C1=O	1.05 µM	2.8 µM	1.12 µM	0.19 µM	1.28 µM	0.35 µM	0.61 µM	7.21 µM	1 µM	0.9 µM	1.78 µM	2.3 µM	0.94 µM	2.03 µM	1.35 µM	0.63 µM	1 µM	4.66 µM	3.57 µM	1.53 µM	TCS50 (Caco-2): 2.97 µM; TCS50 (SW-620): 1.22 µM; TCS50 (HepG2): 1.67 µM; TCS50 (CEM-VCR): 2.51 µM; TCS50 (CEM-VCR 1/D/5): 2.93 µM; TCS50 (B16 [10]): 0.43 µM; TCS50 (CEM-VCR 1/F3): 3.27 µM; TCS50 (K562 [11]): 0.28 µM; TCS50 (U-87 MG): 1.85 µM; TCS50 (DU-145): 0.84 µM; TCS50 (Homo sapiens): 12.5 µM
C=C(C)[C@@H]1CC[C@]2(C(=O)O)CC[C@]3(C)[C@H](CC[C@@H]4[C@@]5(C)CC[C@H](O)C(C)(C)[C@@H]5CC[C@]43C)[C@@H]12 [BETULINIC ACID]	>250 µM	79.3 µM	244 µM	53.9 µM	2.65 µM	>250 µM	>250 µM	>250 µM	>250 µM	164 µM	>250 µM	194 µM	101 µM	>250 µM	195 µM	>250 µM	20 µM	4.6 µM	>250 µM	>250 µM	TCS50 (SW-620): >250 µM; TCS50 (HepG2): 3.61 µM; TCS50 (CEM-VCR): 68.5 µM; TCS50 (CEM-VCR 1/D/5): 24.1 µM; TCS50 (B16 [10]): 30.5 µM; TCS50 (CEM-VCR 1/F3): 19.1 µM; TCS50 (K562 [11]): >250 µM; TCS50 (U-87 MG): >228 µM; TCS50 (DU-145): 241 µM; TCS50 (Homo sapiens): >250 µM
